PostGolgi yeast: growth inhibition of a yeast mutant, post-Golgi transport screen; post-Golgi transport phenotypic cell assay; inhibition, % at 10 µM; actives 0.9% (n = 98,000); AID 739;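 note: yeast cells grown in 1536-well plates; yeast grown about 18 h at 30C before absorbance read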
PostGolgi ctrl: yeast control strain growth, post-Golgi counter-screen | inhibition, % at 10 µM | efflux-deficient yeast background strain, growth absorbance A615, 16 h | actives 5% (n = 98,000)
tolC growth inh: blocks growth of E. coli BW25113 tolC mutant. OD615. growth inhibition, % at 10 µM (by protocol). actives 2.2% (n = 65,000). AID 573;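 active = growth inhibition at or above a cutoff equal to the mean over every tested compound plus 3 SD, cut at about 60% in these data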;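 note: growth measured after 20 h incubation at 37 °C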
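Test system: tolC-deleted E. coli BW25113; medium: LB with kanamycin 50 µg/mL; compound: single-point testing at 10 µM; incubation: 20 h compound exposure of bacteria at 37 °C; signal: OD at 615 nm; evaluation: growth inhibition in percent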
E coli WT exp: growth inhibitors of E. coli BW25113 wild type | OD600 absorbance | AID 710 | growth inhibition, % at 100 µM | actives 0.15% (n = 98,000);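 active = growth inhibition above about 50% at one test dose, limit read from the data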;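 note: growth measured after 20 h incubation at 37 °C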
* marks the source's active call; other numbers are inactive results; / = no result given. The list is not random: actives were taken first. Their share in the collection is about 6.3%. Cut-off read from the data, not from the text of the source, unless noted: active = inhibition above about 30%; inactive = the rest.

SMILES	PostGolgi yeast	PostGolgi ctrl	tolC growth inh	E coli WT exp
Cc1cc(NC(=O)CSc2nnc3c(C)cc4cc5c(cc4n23)OCO5)no1	/	/	-6.6	/
COC(=O)C1=C(C)N(C)C(C)=C(C(=O)OC)C1c1ccc(F)c(Br)c1	9.0	52.7*	73.5*	6.0
COCCCn1c(SCc2cccc(C(F)(F)F)c2)nc2cc(OC)c(OC)cc2c1=N	15.0	41.8*	/	10.0
O=C(c1ccccc1)c1cnc(Nc2ccccc2Cl)s1	0.4	12.1	/	-18.0
O=C(CCN1CCC(c2ccccc2)C1)c1cccs1 (stereo unspecified)	3.3	38.8*	-17.1	-3.0
C=C(C)CSc1nc2nc(C)c(Br)cc2[nH]1	-9.8	4.6	/	4.0
O=C(Nc1cc2c(cc1Cl)OCCCO2)c1ccccc1	-13.9	13.1	/	-8.0
Cn1ncc([N+](=O)[O-])c1C(=O)N1CCOCC1	-1.9	-5.2	/	-4.0
O=C1c2ccccc2C(=O)N1CCCCn1c(=O)oc2ccccc21	4.0	44.4*	-3.9	-2.0
COC(=O)C(C)Oc1ccc(=O)[nH]n1 (stereo unspecified)	-4.8	25.5	-14.7	-4.0
Cc1ccnc2nc(C(=O)NCCc3ccc(F)cc3)nn12	6.9	0.5	/	-3.0
O=c1c2ccccc2nc(-c2ccoc2)n1CCc1ccccc1	-0.6	41.4*	22.4	-6.0
CCOC(=O)C(C)N1N=C(/C=C/c2ccc(C)cc2)CCC1=O (stereo unspecified)	0.9	11.0	/	15.0
Cc1ccc(C)c(NC(=O)c2ccccc2O)c1	11.3	9.9	80.5*	3.0
O=S(=O)(Nc1ccccc1)c1ccc(F)cc1	1.6	4.4	/	0.0
CC1CN=C(c2cccn2Cc2ccc(F)cc2Cl)O1 (stereo unspecified)	11.2	32.0*	1.8	6.0
Cn1cccc1CNC(=O)Nc1ccccc1	19.6	14.2	/	13.0
CCOC(=O)c1cnc(-n2nc(C)cc2C)nc1Nc1ccc(C)cc1	-1.5	1.9	/	-20.0
Cc1ccc2c3c1C1(C(=O)N3C(C)(C)CC2C)C(C#N)=C(N)Oc2cc(O)ccc21 (stereo unspecified)	-2.0	1.6	97.0*	-3.0
O=C(CCCOc1ccc(Cl)cc1Cl)Nc1cccnc1	69.0*	39.5*	/	23.0
COc1cc(C(=O)Nc2sc3c(c2C#N)CCN(C(C)=O)C3)cc(OC)c1OC	1.8	31.0*	/	-3.0
CCCCN(CCCNC(=O)C1CCN(S(=O)(=O)CC)CC1)c1ccccc1	-5.4	-6.0	-5.8	-2.0
CN(CCOc1ccc(-c2ccn(S(=O)(=O)c3cccc4ccccc34)n2)cc1)c1ccccn1	6.0	15.2	/	-8.0
Cc1ccc(-c2nnc(SCC#CCOC(=O)c3cccs3)o2)cc1	-10.6	35.6*	/	-9.0
CCN(Cc1ccccc1)S(=O)(=O)c1ccc(C(=O)Nc2nnc(-c3ccccc3OC)o2)cc1	11.3	3.6	97.8*	-3.0
SMILES	PostGolgi yeast	PostGolgi ctrl	tolC growth inh	E coli WT exp
CCn1c(SCC(=O)Nc2nnc(C)s2)nc2c(c1=O)SC(C)C2 (stereo unspecified)	-7.4	38.7*	-17.4	-5.0
COc1nc(Nc2cccc(C)c2)nc(N2CCCCC2)n1	5.5	36.0*	7.6	2.0
Cc1sc2ncnc(SCC(=O)N3CCN(C(=O)c4ccco4)CC3)c2c1C	1.0	12.7	3.0	1.0
CCn1c2ccccc2c2nc3ccccc3nc21	-4.4	34.4*	35.0	0.0
CC(NS(=O)(=O)c1ccccc1)C(c1cccs1)N1CCN(c2ccccc2)CC1 (stereo unspecified)	-4.9	39.2*	26.6	-8.0
CC(C)(C)c1ccc(Cn2nnc3c(=O)[nH]c(C4CCCN(C(=O)Cc5cccs5)C4)nc32)cc1 (stereo unspecified)	-4.9	10.9	87.7*	-4.0
CC(C)C(C)(C#N)NC(=O)CSc1ncnc2sc(-c3ccccc3)cc12 (stereo unspecified)	-11.5	40.2*	/	-14.0
COC(=O)c1c(NS(=O)(=O)Cc2ccccc2)sc2c1CCCC2	-5.3	41.4*	/	-4.0
CN1CCN(/C=N/c2c(C#N)cnn2C)CC1	-1.1	1.2	-13.9	3.0
Cn1c(=O)n(CCN2CCOCC2)c(=O)c2c1nc1n2CCN1c1ccccc1	/	/	-28.1	/
Cc1cc(C)nc(-n2nc(C)cc2NC(=O)CNCc2ccccc2)n1	11.1	8.4	/	-4.0
COc1ccc(CCNC(=O)c2cc3sc(Cl)cc3n2C)cc1OC	14.1	10.0	62.8*	0.0
CCOC(=O)c1ccc2c(c1)n(CC)c(/C=C/Nc1ccccc1)[n+]2CC	-16.7	31.5*	/	2.0
COc1cc(C)nc(OCCNS(=O)(=O)c2cc(C)ccc2C)n1	-11.2	5.2	11.9	-4.0

Assay outcomes: PubChem, SRMLSC
